Screening data (PubChem)
hERG protect: hERG rescue from dofetilide block, primary screen, cell-based, CHO-hERG, FluxOR thallium flux, dofetilide IC70; Voltage-gated inwardly rectifying potassium channel KCNH2 (Homo sapiens), Q12809; 310,000 tested, 0.51% active; dofetilide IC70 present; activation (rescue from dofetilide block), less the hit threshold, % at 10 µM;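 active means activation above the mean of controls blocked by dofetilide plus 5 SD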;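 further: thallium influx through hERG after potassium depolarization seen as dye fluorescence rise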
KCNK9 inh: KCNK9 potassium channel inhibitors, primary screen, HEK293 cells, thallium flux. Potassium channel subfamily K member 9 (Homo sapiens), Q9NPC2. FluxOR thallium flux fluorescence; active compounds read low. B-score at 10 µM. 310,000 tested, 1.2% active. AID 488922, 2010;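 active means ratio B-score over 3 SD below the library mean, with starting fluorescence within 5 SD of its mean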;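 further: negative B-score means less thallium flux so channel inhibition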
KCNQ1 pot: potentiators or activators of KCNQ1 channel, primary screen, cell-based, thallium flux, high-throughput | Potassium voltage-gated channel subfamily KQT member 1 (Homo sapiens), P51787 | CHO-K1 KCNQ1, thallium flux FluxOR fluorescence; active compounds read high | B-score at 10 µM | 310,000 tested, 0.35% active | AID 2648, 2010;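 active means fluorescence ratio B-score, a plate-corrected score, at least three library SD, with initial intensity B-score within 5 SD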
Target sequence (P51787 whole entry, looked up): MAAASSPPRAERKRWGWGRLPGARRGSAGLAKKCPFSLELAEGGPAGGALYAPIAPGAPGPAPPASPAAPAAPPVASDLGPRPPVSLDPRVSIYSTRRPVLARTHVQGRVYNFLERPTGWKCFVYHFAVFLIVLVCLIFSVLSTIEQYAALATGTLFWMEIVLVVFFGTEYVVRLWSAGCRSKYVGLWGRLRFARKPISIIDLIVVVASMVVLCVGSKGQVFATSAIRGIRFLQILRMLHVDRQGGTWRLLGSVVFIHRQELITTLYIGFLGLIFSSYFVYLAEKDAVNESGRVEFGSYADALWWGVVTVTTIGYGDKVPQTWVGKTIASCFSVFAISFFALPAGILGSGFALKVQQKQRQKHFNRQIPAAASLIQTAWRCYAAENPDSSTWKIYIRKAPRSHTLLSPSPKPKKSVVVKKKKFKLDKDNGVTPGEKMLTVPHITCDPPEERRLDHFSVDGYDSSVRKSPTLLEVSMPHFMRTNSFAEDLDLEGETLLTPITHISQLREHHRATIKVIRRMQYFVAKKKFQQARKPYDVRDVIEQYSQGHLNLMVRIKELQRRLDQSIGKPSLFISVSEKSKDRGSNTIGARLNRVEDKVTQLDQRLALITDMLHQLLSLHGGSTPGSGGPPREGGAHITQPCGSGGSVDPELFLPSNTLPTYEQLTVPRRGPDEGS
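Test system: CHO-K1 cells stably expressing KCNQ1 / Medium: assay buffer / Also added: depolarizing K+/Tl+ stimulus, K2SO4 and Tl2SO4 each 12.5 mM in 5x stock / Incubation: 90 min dye loading and 20 min compound exposure, both at room temperature / Signal: thallium influx via FluxOR fluorescence, kinetic imaging / Evaluation: B score of baseline-normalized fluorescence ratio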
KCNQ1 block: inhibitors of human KCNQ1 channel, primary screen, cell-based, thallium flux, high-throughput. Potassium voltage-gated channel subfamily KQT member 1 (Homo sapiens), P51787. CHO-K1 KCNQ1, FluxOR thallium flux fluorescence; active compounds read high. B-score at 10 µM. 310,000 tested, 1.3% active. AID 2642, 2010;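 active means compounds whose thallium flux B-score, printed positive for inhibition, exceeds three library SD while starting fluorescence stays within three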;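 further: channel opened by potassium depolarization with thallium stimulus after 20 min compound exposure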
KCNK3 block: human KCNK3 channel inhibitors, primary screen, CHO cells, FluxOR thallium flux, B-score | Potassium channel subfamily K member 3 (Homo sapiens), O14649 | FluxOR fluorescence; active compounds read low | B-score at 10 µM | 340,000 tested, 0.84% active | AID 602410, 2012;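 active means B-score under library mean minus 4 SD, starting fluorescence ratio at most library mean plus 5 SD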;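 further: more negative B-score means stronger inhibition of thallium flux through KCNK3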
Kir21 block: inhibitors of mouse Kir2.1 inward-rectifier potassium channel | Inward rectifier potassium channel 2 (Mus musculus), P35561 | HEK293-Kir2.1, FluxOR thallium flux fluorescence; active compounds read low | B-score at 10 µM | 310,000 tested, 0.85% active;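 active means fluorescence ratio B-score at or below minus 3 SD of library scores, with starting-brightness B-score within 2 SD, cut at about -4.2 in these data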;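 further: channel flux triggered by added potassium and thallium sulfate stimulus; B-score of peak minus minimum fluorescence over baseline after thallium stimulus; more negative B-score means stronger Kir2.1 block with less thallium influx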
KCNK9 inh conf: KCNK9 potassium channel inhibitors, confirmation, HEK293 cells, thallium flux, duplicate | shares compounds with KCNK9 inh | inhibition, % at 10 µM | FluxOR thallium flux fluorescence | 4,900 tested, 43% active;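 active means thallium signal inhibited by more than 5 SD of the compound-free buffer control wells, on both duplicate plates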
Kir2-1 spec: mouse Kir2.1 channel inhibition, confirmation, selectivity assay for KCNK9 modulator project, cell-based, HEK293, thallium flux; shares compounds with KCNK9 inh; Kir2.1 cells, FluxOR thallium flux fluorescence; inhibition, % at 10 µM; 4,900 tested, 4% active; AID 492993, 2010;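 active means thallium signal drop more than 5 SD beyond the mean of the no-compound control wells, seen in both duplicate plates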;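 further: signal is fluorescence rise after thallium addition divided by baseline fluorescence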
HEK293 Tl ctr: thallium flux in non-induced HEK293 cells, confirmation, counter-screen for KCNK9 inhibitor project, cell-based, second counter screen, non-induced KCNK9-HEK293; shares compounds with KCNK9 inh; FluxOR thallium flux; inhibition, % at 10 µM; 4,900 tested, 40% active; AID 492997, 2010;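 active means thallium signal drop beyond 5 SD of the untreated control mean, on both duplicate plates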
Large screens that a line does not name were inactive (follow-up assays come after a bar, where shown). A selection: hits, their analogues and other compounds. The true share with any hit is near 3.7%.

COc1ccc(NC(=O)CSc2nnc3n2CCCCC3)cc1S(=O)(=O)N1CCOCC1	none (no result: hERG protect, KCNK9 inh, KCNQ1 pot, KCNQ1 block, Kir21 block)
c1ccc(C2CC(c3cccs3)=NN2c2ccccc2)cc1 (stereo not drawn)	KCNK9 inh -8.73 | KCNK9 inh conf 48.5% | Kir2-1 spec inactive | HEK293 Tl ctr inactive
CCOC(=O)CN1C(=O)C(Sc2n[nH]c(-c3ccc(O)cc3)n2)CCc2ccccc21 (stereo not drawn)	KCNK9 inh -9.44 | KCNK9 inh conf 36.0% | Kir2-1 spec inactive | HEK293 Tl ctr inactive
Cc1cc(C)c(S(C)(=O)=O)c(S(=O)(=O)c2ccc(Cl)cc2)n1	none
O=C(Nn1c(SCc2cccc([N+](=O)[O-])c2)nc2ccccc2c1=O)c1ccccc1	KCNK9 inh -13 | KCNK9 inh conf 67% | Kir2-1 spec inactive | HEK293 Tl ctr 43%
NC(=O)c1ccccc1OCc1nc2ccccc2s1	none | KCNK9 inh conf inactive | Kir2-1 spec inactive | HEK293 Tl ctr inactive
Cc1cc(C)n2nc(C(=O)N/N=C/c3ccco3)nc2n1	none
CCOc1ccccc1NC(=O)c1cc(CC(C)C)oc1C	KCNK9 inh -18 | KCNK9 inh conf 62% | Kir2-1 spec inactive | HEK293 Tl ctr 43%
COc1ccc(C(=O)Nn2c(SCc3cccc([N+](=O)[O-])c3)nc3ccccc3c2=O)cc1	KCNK9 inh -12 | KCNK9 inh conf 68% | Kir2-1 spec inactive | HEK293 Tl ctr 32%
COc1ccc(S(=O)(=O)NCC(c2cccs2)N2CCc3ccccc3C2)cc1 (stereo not drawn)	none
Cn1cc(C(=O)C(=O)N2CCCCC2)c2ccccc21	none (no result: hERG protect, KCNK9 inh, KCNQ1 pot, KCNQ1 block, Kir21 block)
C/C(=N/OC(=O)C1CC12CCC2)c1ccc(Br)cc1 (stereo not drawn)	none | KCNK9 inh conf inactive | Kir2-1 spec inactive | HEK293 Tl ctr inactive
COC(=O)/C(=C\c1ccc2c(c1)c1ccccc1n2C)NC(=O)c1ccccc1	KCNK9 inh -9.6 | KCNK9 inh conf 36% | Kir2-1 spec inactive | HEK293 Tl ctr inactive
CCC(c1ccccc1)c1nnc(NC(=O)c2ccco2)s1 (stereo not drawn)	KCNK9 inh -8.7 | KCNK9 inh conf inactive | Kir2-1 spec inactive | HEK293 Tl ctr inactive
O=C(c1ccc(F)cc1)N1CCN(c2cc(N3CCCCC3)c(F)cc2[N+](=O)[O-])CC1	none | KCNK9 inh conf inactive | Kir2-1 spec inactive | HEK293 Tl ctr inactive
CCCCn1c(-c2cccc3ccccc23)nc2cc3[nH]c(=O)c(C(C)C)nc3cc21	KCNK9 inh -11 | KCNK9 inh conf 54% | Kir2-1 spec inactive | HEK293 Tl ctr inactive
CCOc1ccc2[nH]c3c(NCCOC)ncnc3c2c1	none
COc1ccccc1N1CCN(C(=O)CCSCc2ccccc2F)CC1	none
O=C(c1ccccc1)N1N=C(c2cccs2)CC1c1ccccc1O (stereo not drawn)	none
CC(C)(COC(=O)c1ccccc1)N1CC2CCC(C1)O2	none (no result: hERG protect, KCNK9 inh, KCNQ1 pot, KCNQ1 block, Kir21 block)
CN1C(=O)C(c2ccccc2[N+](=O)[O-])C(=O)c2ccccc21 (stereo not drawn)	none
CCC(C)(C)n1nnnc1C(c1cccs1)N1CCc2ccccc21 (stereo not drawn)	KCNK9 inh -9.17 | KCNK9 inh conf 51.0% | Kir2-1 spec inactive | HEK293 Tl ctr 35.5%
O=C(O)c1ccccc1C=NN1CCCCCC1	none (no result: hERG protect, KCNK9 inh, KCNQ1 pot, KCNQ1 block, Kir21 block)
O=C(NC(=S)NC1C2CC3CC(C2)CC1C3)C12CC3CC(CC(C3)C1)C2 (stereo not drawn)	none | KCNK9 inh conf inactive | Kir2-1 spec inactive | HEK293 Tl ctr inactive
COc1ccccc1[C@@]1(C)ON(c2ccccc2C(F)(F)F)C1=O	none (no result: hERG protect, KCNK9 inh, KCNQ1 pot, KCNQ1 block, Kir21 block)
Cc1ccc(/C=C2\SC(=S)N(C(Cc3ccccc3)C(=O)O)C2=O)cc1 (stereo not drawn)	none | KCNK9 inh conf inactive | Kir2-1 spec inactive | HEK293 Tl ctr inactive
Cc1cccc([N+](=O)[O-])c1NC(=O)CN(Cc1ccccc1)Cc1ccccc1	KCNK9 inh -8.8 | KCNK9 inh conf 30% | Kir2-1 spec inactive | HEK293 Tl ctr 37%
CCOC(=O)C1=C(C)N=C2SCCC(=O)N2C1c1cccs1 (stereo not drawn)	none
CC(=O)/C=C/c1ccccc1Oc1c(F)c(F)nc(F)c1F	none | KCNK9 inh conf inactive | Kir2-1 spec inactive | HEK293 Tl ctr inactive
N=C1S/C(=C\c2cn[nH]c2-c2ccc(F)cc2)C(=O)N1c1ccccc1F	none
Cc1ccccc1OCc1nc2ccccc2c(=O)n1/N=C/c1cccc([N+](=O)[O-])c1	KCNK9 inh -8.81 | KCNK9 inh conf inactive | Kir2-1 spec inactive | HEK293 Tl ctr inactive
O=S1(=O)N(Cc2ccccc2F)CCCN1Cc1c(F)cccc1Cl	KCNK9 inh -14.5 | KCNK9 inh conf 67.5% | Kir2-1 spec inactive | HEK293 Tl ctr 34.0%
Nc1ccccc1SSc1ccccc1N	none
CC12CC3(C)CC(C)(C1)CC(C(=O)NC(=S)NC(C)(C)C)(C2)C3	none | KCNK9 inh conf inactive | Kir2-1 spec inactive | HEK293 Tl ctr inactive
O=C1CCSc2ccc(Cl)cc2N1Cc1ccccc1	none
CCOc1c2ccc(C(=O)NCc3ccc(C(F)(F)F)cc3C(F)(F)F)cc2nn1C	none
COc1ccc(/C=N/NC(=O)CC#N)cc1Oc1nc(Cl)ncc1F	none
O=C(c1ccc2nccnc2c1)N1CCCC(N2CCN(c3ccc(F)cc3)CC2)C1 (stereo not drawn)	none
COc1ccc(C(=O)/C=C/c2ccc(OC)c(COc3ccccc3F)c2)cc1	KCNK9 inh -16 | KCNK9 inh conf 70.0% | Kir2-1 spec inactive | HEK293 Tl ctr 31.0%
O=C(CSc1nc2ccccc2c(=O)n1-c1ccccc1)c1cccc([N+](=O)[O-])c1	none
O=C(Nc1ccc(CN2CCCCC2)cc1)c1cc(Br)ccc1Cl	KCNK9 inh -8.5 | KCNK9 inh conf 30% | Kir2-1 spec inactive | HEK293 Tl ctr 37%
COc1cc(-c2nc(C(=O)NC3CCCCC3)cc3c2[nH]c2ccccc23)cc(OC)c1OC	none
CCC(C(=O)O)N1C(=O)/C(=C/C(C)=C/c2ccccc2)SC1=S (stereo not drawn)	none | KCNK9 inh conf inactive | Kir2-1 spec inactive | HEK293 Tl ctr inactive
